Results as given in PMC3715055 (Science translational medicine, 2012).

Experiments:
[1] = target: T1, SERCA pump (Oryctolagus cuniculus, UniProt P04191); experiment: SERCA pump assay with skeletal muscle microsomes; format: biochemical, rabbit; settings: broken cell microsomal studies
[2] = tested on: TSU human bladder cancer cells; experiment: Clonal survival assay, PSMA-negative TSU cells, 72-hour exposure; format: cell-based; settings: human cancer cell lines (Fig. 3A: TSU)
In short: (§1)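 Clonal survival assays used PSMA-negative TSU bladder and PSMA-positive LNCaP prostate cancer cells exposed to test compounds for 72 hours. IC50 was the concentration inhibiting proliferation by 50%. Assays were run in triplicate and reported as mean ± SE.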

[3] = tested on: LNCaP human prostate cancer cells; experiment: Clonal survival assay, PSMA-positive LNCaP cells, 72-hour exposure; format: cell-based; settings: human cancer cell lines (Fig. 3A: LNCaP)
In short: as §1

[4] = tested on: TSU cells; experiment: Intracellular free calcium in fura-2-loaded TSU cells; format: cell-based, human; settings: PSMA-nonproducing TSU cells
[5] = Biodistribution in CWR22R-H-bearing castrated mice; format: in vivo, mouse
In short: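 Castrated mice carried CWR22R-H tumours started s.c. from 10 mg minced tumour in Matrigel. Five mice received one 56 mg/kg dose of test compound. Tumour, liver, kidney, skeletal muscle and brain were harvested 5 days later. Test compound and its PSMA cleavage products were measured in tissue by LC-MS. Tumour levels were compared with other tissues by Student's t test.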

[6] = Biodistribution in MCF-7 tumor-bearing mice; format: in vivo, mouse
[7] = target: T1, SERCA pump; experiment: Intrinsic fluorescence binding competition on SERCA; settings: intrinsic fluorescent studies
[8] = target: Fc-PSMA (Homo sapiens, UniProt Q04609); experiment: PSMA prodrug hydrolysis with Fc-PSMA; format: biochemical; settings: incubation with Fc-PSMA
In short: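 Enzyme activity was confirmed beforehand by 3H-NAAG hydrolysis. Aliquots taken over time were analysed by HPLC with 0.1% TFA in water and acetonitrile, 40–100% B over 25 min. Products were identified by co-elution and confirmed by MS. Human plasma and other purified proteases at equimolar level were also tested.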

[9] = Stability to hydrolysis in human plasma; format: in vitro ADME
[10] = tested on: other purified proteases; experiment: Hydrolysis by other purified proteases; format: biochemical; settings: equimolar concentrations of other proteases
[11] = tested on: LNCaP cells; experiment: Growth inhibition of LNCaP cells with or without PSMA inhibitor PMPA; format: cell-based, human; settings: 48-hour exposure, PMPA 10 μM
[12] = Dose-finding / maximum tolerated dose in mice; format: in vivo, mouse; settings: for maximally tolerated dose: × 3 doses
[13] = tested on: LNCaP human prostate cancer xenografts; experiment: LNCaP xenograft efficacy in intact mice; format: in vivo, mouse; settings: for treated-to-control tumor volume (T/C) ratio: maximally tolerated dose × 3
In short: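 Six-week-old male nude mice were inoculated in the flank with 2 × 10^6 LNCaP cells in Matrigel. Test compound was given i.v. at 56 mg/kg on days 0, 1 and 2. The docetaxel comparator was dosed on days 0, 2 and 5. Tumour volume was followed for 30 days against untreated mice by Student's t test. T/C was the treated-to-control tumour volume ratio.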

[14] = tested on: MDA-PCa2b human prostate cancer xenografts; experiment: MDA-PCa2b xenograft efficacy in intact mice; format: in vivo, mouse
In short: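 Six-week-old male nude mice carried flank MDA-PCa2b tumours from 2 × 10^6 cells in Matrigel. Test compound was given i.v. at 56 mg/kg on 3 consecutive days. Tumour volume was followed for ≥30 days against untreated controls by Student's t test. Tumours harvested 4 days after the last dose had H&E staining and nuclear AR immunostaining with rabbit polyclonal anti-AR antibody.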

[15] = tested on: CWR22R-H human prostate cancer xenografts; experiment: CWR22R-H xenograft efficacy in castrated mice; format: in vivo, mouse; settings: single 3-day course, 56 mg/kg × 3, out to ≥30 days
In short: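 Castrated mice had CWR22R-H xenografts from s.c. minced tumour (10 mg) in Matrigel. Three consecutive daily i.v. doses of 56 mg/kg were given on days 0, 1 and 2. Tumour volume was followed for ≥30 days against untreated controls by Student's t test. Body weight was recorded.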

[16] = tested on: MCF-7 human breast cancer xenografts; experiment: MCF-7 xenograft efficacy in female nude mice; format: in vivo, mouse; settings: for T/C ratio: day 21
In short: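 Female nude mice with s.c. estrogen pellets carried flank tumours from 2 × 10^6 MCF-7 cells. Mice received one, two or three daily doses of 56 mg/kg test compound. Tumour volume and body weight were followed against untreated controls by Student's t test. Xenografts had histology 6 days after two doses. ER was stained with an ERα mAb. T/C was treated-to-control tumour volume.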

[17] = tested on: TSU human bladder cancer xenografts; experiment: TSU xenograft efficacy; format: in vivo, mouse; settings: more intensive treatment schedule
[18] = Body weight of xenograft-bearing mice; format: in vivo, mouse; settings: 56 mg/kg × 3, by 5 to 7 days after therapy, baseline by days 14 to 21
[19] = Single-dose pharmacokinetics in BALB/c mice; format: in vivo, mouse; settings: single dose of 67 mg/kg
In short: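 Wild-type BALB/c mice received a single i.v. dose of 67 mg/kg. Groups of three mice were sampled at time points over 24 hours. Plasma test compound and its 12ADTβAsp cleavage product were quantified by LC-MS/MS. Analysis was noncompartmental, with a semilog regression trend line.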

[20] = GLP toxicology in cynomolgus monkey; format: in vivo
In short: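 Toxicology was done in cynomolgus monkeys of both sexes at 10 mg/kg, with vehicle-treated controls. Necropsy was on day 33 and examined lymph nodes, spleen and thymus histologically. Splenic/body weight and thymus/body weight ratios were compared with vehicle animals, three per sex.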

[21] = GLP toxicology in rat; format: in vivo
[22] = Phase 1 clinical trial pharmacokinetics; format: in vivo, human
In short: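 Eighteen advanced cancer patients in a phase 1 dose-escalation trial received a 1-hour i.v. infusion at 1.2 to 40 mg/m2. Serum concentrations were followed over 24 hours. Analysis was noncompartmental. AUC0–∞ used the linear trapezoidal method and t1/2 the log-linear terminal slope. Dose proportionality was assessed from AUC across doses.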

[23] = Pharmacokinetics in monkey toxicological studies; format: in vivo; settings: serum, intravenous
In short: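 Male and female monkeys received a single 1-hour treatment at 1 to 10 mg/kg. Serum levels of test compound were followed over 24 hours. Analysis was noncompartmental. Terminal half-life came from the terminal slope of a log-linear concentration–time plot.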

[24] = tested on: PC-3 human prostate cancer cells; experiment: Clonal survival of PC-3 cells after repeated exposure; format: cell-based; settings: 11 cycles of repeat exposure and clonal expansion, 500 nM
[25] = BALB/c mice; cited from earlier work
[26] = MCF-7, 5 days after single dose of G202 56 mg/kg

T1 sequence (P04191 whole entry): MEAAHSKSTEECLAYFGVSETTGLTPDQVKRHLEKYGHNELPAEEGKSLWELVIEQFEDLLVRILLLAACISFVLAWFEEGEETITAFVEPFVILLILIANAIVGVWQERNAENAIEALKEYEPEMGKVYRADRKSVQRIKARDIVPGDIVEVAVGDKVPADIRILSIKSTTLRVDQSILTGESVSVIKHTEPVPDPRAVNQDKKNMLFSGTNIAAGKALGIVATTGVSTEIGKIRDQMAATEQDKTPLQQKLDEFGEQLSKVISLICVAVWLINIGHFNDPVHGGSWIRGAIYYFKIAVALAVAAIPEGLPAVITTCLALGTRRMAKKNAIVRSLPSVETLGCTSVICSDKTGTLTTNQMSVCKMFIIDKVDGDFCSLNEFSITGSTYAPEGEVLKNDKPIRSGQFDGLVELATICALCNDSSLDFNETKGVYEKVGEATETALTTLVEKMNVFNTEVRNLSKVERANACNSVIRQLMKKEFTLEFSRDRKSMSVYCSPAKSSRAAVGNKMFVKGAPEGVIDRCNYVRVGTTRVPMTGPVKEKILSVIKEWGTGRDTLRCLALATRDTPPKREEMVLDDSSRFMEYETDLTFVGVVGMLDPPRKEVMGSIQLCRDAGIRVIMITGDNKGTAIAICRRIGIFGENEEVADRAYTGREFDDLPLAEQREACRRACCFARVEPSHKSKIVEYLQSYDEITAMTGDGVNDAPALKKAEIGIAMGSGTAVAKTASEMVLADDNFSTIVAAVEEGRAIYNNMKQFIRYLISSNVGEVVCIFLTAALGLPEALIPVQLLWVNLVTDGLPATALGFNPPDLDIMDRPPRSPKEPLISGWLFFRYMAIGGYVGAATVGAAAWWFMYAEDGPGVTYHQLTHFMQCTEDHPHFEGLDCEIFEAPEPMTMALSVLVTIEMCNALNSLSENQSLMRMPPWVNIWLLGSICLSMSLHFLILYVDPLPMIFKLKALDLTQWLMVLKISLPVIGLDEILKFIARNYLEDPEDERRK
Chain of Fc-PSMA (Q04609 44-750 limits assumed): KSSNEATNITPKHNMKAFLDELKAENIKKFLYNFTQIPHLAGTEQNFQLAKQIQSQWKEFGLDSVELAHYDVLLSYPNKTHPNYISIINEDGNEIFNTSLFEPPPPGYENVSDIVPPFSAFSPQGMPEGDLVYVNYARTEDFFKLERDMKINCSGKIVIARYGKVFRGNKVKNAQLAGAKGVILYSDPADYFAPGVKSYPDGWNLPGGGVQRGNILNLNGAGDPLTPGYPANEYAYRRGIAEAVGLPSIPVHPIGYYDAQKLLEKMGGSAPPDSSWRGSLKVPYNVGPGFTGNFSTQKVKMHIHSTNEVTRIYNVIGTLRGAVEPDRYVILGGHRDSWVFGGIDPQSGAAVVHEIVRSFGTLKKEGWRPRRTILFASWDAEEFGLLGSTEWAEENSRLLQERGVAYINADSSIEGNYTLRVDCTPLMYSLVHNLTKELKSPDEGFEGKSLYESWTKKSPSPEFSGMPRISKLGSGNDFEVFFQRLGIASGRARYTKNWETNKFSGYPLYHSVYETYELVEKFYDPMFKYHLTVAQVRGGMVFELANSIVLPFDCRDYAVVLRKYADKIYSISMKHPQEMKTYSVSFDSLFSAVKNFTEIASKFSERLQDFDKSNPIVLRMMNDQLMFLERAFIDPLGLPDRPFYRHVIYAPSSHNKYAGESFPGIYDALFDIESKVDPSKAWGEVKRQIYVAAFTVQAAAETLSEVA

C/C=C(/C)C(=O)O[C@H]1C(C)=C2[C@H]([C@@H]1OC(=O)CCCCCCC)[C@@](C)(OC(C)=O)C[C@H](OC(=O)CCCCCCCCCCCNC(=O)C[C@H](N)C(=O)O)[C@@]1(O)[C@H]2OC(=O)[C@@]1(C)O [12ADTβAsp]
potency at inhibiting the SERCA pump compared with TG [1]: as potent at inhibiting the SERCA pump in broken cell microsomal studies as was TG | cytotoxic potency compared with TG [2]: comparable to those of TG | cytotoxic potency compared with TG [3]: comparable to those of TG | maximal elevation in intracellular Ca2+ ([4]; 200 nM): up to 400 nM | accumulation in tumor tissue ([5]; 5 days after single dose of G202 56 mg/kg, CWR22R-H tumor): micromolar levels | fold higher amount in tumor tissue compared to normal brain ([5]; CWR22R-H, after G202 56 mg/kg): 354 fold | fold higher amount in tumor tissue compared to normal kidney ([5]; CWR22R-H, after G202 56 mg/kg): 15 fold | fold higher amount in tumors than in kidney [6, 26]: 3.5 fold | fold higher amount in tumors than in skeletal muscle [6, 26]: 1.6 fold | tumor concentration relative to that in CWR22R-H xenografts ([6]; MCF-7 versus CWR22R-H): 1/10 | binding competition with cyclopiazonic acid (CPA) [7]: competitively affect the binding of each other

C/C=C(/C)C(=O)O[C@H]1C(C)=C2[C@H]([C@@H]1OC(=O)CCCCCCC)[C@@](C)(OC(C)=O)C[C@H](OC(=O)CCCCCCCCCCCNC(=O)C[C@H](N)C(=O)N[C@@H](CCC(=O)N[C@@H](CCC(=O)N[C@@H](CCC(=O)N[C@@H](CCC(=O)O)C(=O)O)C(=O)O)C(=O)O)C(=O)O)[C@@]1(O)[C@H]2OC(=O)[C@@]1(C)O [G202, 12ADTβAsp-GluγGluγGluγGlu]
hydrolysis by PSMA [8]: efficiently hydrolyzed by PSMA | stability to hydrolysis in human plasma [9]: completely stable to hydrolysis in human plasma | hydrolysis by other purified proteases [10]: not appreciably hydrolyzed | increase in intracellular calcium ([4]; 5 mM (25-fold higher concentration)): no appreciable increase in intracellular calcium | growth inhibition of LNCaP cells on addition of PMPA [11]: could be blocked | bone marrow toxicity ([12]; mouse toxicology studies): no bone marrow toxicity | MTD ([12]; mouse, in vivo, iv): 112 mg/kg | mortality of treated animals ([12]; up to three consecutive daily doses of 56 mg/kg (1 μmol/dose)): < 10% | maximally tolerated single intravenous dose ([12]; wild-type mice): 2 μmol/dose | TG molar equivalents deliverable systemically compared to TG alone ([12]; without significant host toxicity): > 150 fold | maximally tolerated dose [12]: 1.0 µmol | treated-to-control tumor volume (T/C) ratio [13]: 0.15 | average regression of xenografts ([13]; single 3-day course, 56 mg/kg × 3, over a 30-day period): ~50% | androgen receptor (AR) expression in tumors ([14]; 4 days after 56 mg/kg × 3): marked down-regulation of AR expression | antitumor effect ([14]; single 3-day course, 56 mg/kg × 3, out to ≥30 days): Significant antitumor effects | antitumor effect [15]: Significant antitumor effects | T/C ratio at 3 weeks after treatment ([16]; MCF-7): 0.05 | effect on tumor growth ([16]; single dose 56 mg/kg on 1 day): tumor growth delay | T/C ratio ([16]; three consecutive doses of 56 mg/kg): 0.06 ± 0.005 | T/C ratio ([16]; two consecutive doses of 56 mg/kg): 0.05 ± 0.006 | effect on tumor growth ([16]; two daily doses of 56 mg/kg, out to 30 days, all treated animals): sustained tumor regression | estrogen receptor (ER) expression in tumors ([16]; two doses of 56 mg/kg, nadir 3 days after the last dose): down-regulation of the estrogen receptor | T/C ratio at 3 weeks after treatment [17]: 0.32 | maximum body weight loss [18]: about 15% | fraction of dose converted in the circulation to 12ADTβAsp [19]: Less than 1% | amount detected in the brain ([5]; mouse biodistribution studies): low amounts | animals with lymphoid depletion of lymph nodes ([20]; 10 mg/kg): five of six | animals with lymphoid depletion of spleen ([20]; 10 mg/kg): five of six | increase of splenic ratio ([20]; female monkeys, 10 mg/kg): 25% | decrease of splenic/body weight ratio versus vehicle ([20]; male monkeys, 10 mg/kg): 44% | decrease of thymus/body weight ratio versus vehicle ([20]; male monkeys, 10 mg/kg): 67% | bone marrow toxicity ([20]; monkey toxicology studies): no bone marrow toxicity | brain pathology ([20]; six monkeys, three consecutive doses of 10 mg/kg): within normal limits | brain pathology ([21]; rat pathological studies): lack of toxicity to the brain | renal toxicity ([21]; rat toxicological studies): transient reversible renal toxicity | bone marrow toxicity ([21]; rat toxicology studies): no bone marrow toxicity | predicted increase of AUC for a doubling in dose ([22]; first six dose cohorts, 1.2 to 40 mg/m^2): 2.23 fold | terminal half-life in patients relative to monkey ([22]; human versus monkey): ~1.5 fold | half-life ([22]; human, serum, intravenous): 15.1 h | half-life [23]: 9.7 h

CC(=O)O[C@@]12CO[C@@H]1C[C@H](O)[C@@]1(C)C(=O)[C@H](O)C3=C(C)[C@@H](OC(=O)[C@H](O)[C@@H](NC(=O)OC(C)(C)C)c4ccccc4)C[C@@](O)([C@@H](OC(=O)c4ccccc4)[C@H]21)C3(C)C [docetaxel, reference compound]
maximally tolerated dose [12]: 0.39 µmol | treated-to-control tumor volume (T/C) ratio [13]: 0.63

C/C=C(/C)C(=O)O[C@H]1C(C)=C2[C@H]([C@@H]1OC(=O)CCCCCCC)[C@@](C)(OC(C)=O)C[C@H](OC(=O)CCC)[C@@]1(O)[C@H]2OC(=O)[C@@]1(C)O [TG, thapsigargin]
clonal survival after repeated exposure [24]: no change in clonal survival | lethal dose for 100% of the test population (LD100) [25]: 0.2 mg/kg
